Measured values as given in ChEMBL document CHEMBL4350961, “Discovery of Pyrrolo[3,2- d]pyrimidin-4-one Derivatives as a New Class of Potent and Cell-Active Inhibitors of P300/CBP-Associated Factor Bromodomain” (J Med Chem, 2019).
Active and inactive are the calls of the source. No cut-off for these calls is given here.

Tests used:
[1] = biological target: Nucleosome-remodeling factor subunit BPTF (Homo sapiens, UniProt Q12830); assay: Binding affinity to human N-terminal His-tagged FALZ assessed as change in melting temperature at 10 uM by SYPRO orange dye-based fluorescence assay
Procedure, shortened: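 Thermal shift with His-tagged human bromodomain at 2 μM final in 10 mM HEPES pH 7.5, 500 mM NaCl. Compound at 10 μM final with 0.1% DMSO; SYPRO Orange at 1:1000. Equilibrated 3 min at 25 °C, then heated from 25 to 95 °C at 1 °C/min. Melting temperature shift taken from fluorescence; at least duplicate.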

[2] = biological target: E3 ubiquitin-protein ligase TRIM33 (Homo sapiens) (UniProt Q9UPN9); assay: Binding affinity to human partial length TRIM33 (D882 to A1087 residues) expressed in bacterial expression system at 1 uM by BROMOscan assay
E3 ubiquitin-protein ligase TRIM33 (Homo sapiens), sequence (Q9UPN9 whole entry, the tested form may be a part): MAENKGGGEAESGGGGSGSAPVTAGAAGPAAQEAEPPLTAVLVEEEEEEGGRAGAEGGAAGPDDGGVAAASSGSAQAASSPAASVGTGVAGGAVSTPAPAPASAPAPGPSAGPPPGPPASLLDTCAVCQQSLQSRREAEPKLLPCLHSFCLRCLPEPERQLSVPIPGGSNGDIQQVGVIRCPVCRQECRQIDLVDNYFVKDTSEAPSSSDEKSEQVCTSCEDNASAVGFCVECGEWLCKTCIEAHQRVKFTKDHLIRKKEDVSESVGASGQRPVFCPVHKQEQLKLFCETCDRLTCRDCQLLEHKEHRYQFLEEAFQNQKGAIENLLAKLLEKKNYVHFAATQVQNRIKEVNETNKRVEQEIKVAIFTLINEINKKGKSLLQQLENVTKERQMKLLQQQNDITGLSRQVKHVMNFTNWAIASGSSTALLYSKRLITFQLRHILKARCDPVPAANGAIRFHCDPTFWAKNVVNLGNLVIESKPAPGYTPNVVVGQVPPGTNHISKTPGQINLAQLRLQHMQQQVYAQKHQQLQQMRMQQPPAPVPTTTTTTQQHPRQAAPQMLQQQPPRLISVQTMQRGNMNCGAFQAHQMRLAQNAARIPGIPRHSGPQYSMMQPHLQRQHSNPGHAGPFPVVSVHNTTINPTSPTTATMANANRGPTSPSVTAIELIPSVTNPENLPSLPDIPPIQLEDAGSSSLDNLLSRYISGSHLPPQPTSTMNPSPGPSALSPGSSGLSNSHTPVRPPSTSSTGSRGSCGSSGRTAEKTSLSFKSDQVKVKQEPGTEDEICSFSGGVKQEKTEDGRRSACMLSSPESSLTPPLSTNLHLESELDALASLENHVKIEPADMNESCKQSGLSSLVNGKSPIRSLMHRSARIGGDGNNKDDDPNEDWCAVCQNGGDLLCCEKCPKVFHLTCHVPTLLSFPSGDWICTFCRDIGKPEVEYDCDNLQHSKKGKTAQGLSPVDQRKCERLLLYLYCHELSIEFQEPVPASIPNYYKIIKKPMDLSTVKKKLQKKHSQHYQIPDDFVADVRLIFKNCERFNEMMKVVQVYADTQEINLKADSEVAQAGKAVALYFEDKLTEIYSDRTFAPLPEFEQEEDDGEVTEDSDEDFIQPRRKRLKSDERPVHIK
Procedure, shortened: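 BROMOscan bromodomain cross-screen run by an outside service, compound at 1 µM against 32 recombinant bromodomains. Binding given as percent of control.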

[3] = biological target: Activin receptor type-2A (Homo sapiens) (UniProt P27037); assay: Inhibition of recombinant human ACTR2 (162 to end residues) at 10 uM using casein as substrate measured after 120 mins in presence of [gamma33P]ATP by scintillation counting method
Activin receptor type-2A (Homo sapiens), sequence (P27037 whole entry): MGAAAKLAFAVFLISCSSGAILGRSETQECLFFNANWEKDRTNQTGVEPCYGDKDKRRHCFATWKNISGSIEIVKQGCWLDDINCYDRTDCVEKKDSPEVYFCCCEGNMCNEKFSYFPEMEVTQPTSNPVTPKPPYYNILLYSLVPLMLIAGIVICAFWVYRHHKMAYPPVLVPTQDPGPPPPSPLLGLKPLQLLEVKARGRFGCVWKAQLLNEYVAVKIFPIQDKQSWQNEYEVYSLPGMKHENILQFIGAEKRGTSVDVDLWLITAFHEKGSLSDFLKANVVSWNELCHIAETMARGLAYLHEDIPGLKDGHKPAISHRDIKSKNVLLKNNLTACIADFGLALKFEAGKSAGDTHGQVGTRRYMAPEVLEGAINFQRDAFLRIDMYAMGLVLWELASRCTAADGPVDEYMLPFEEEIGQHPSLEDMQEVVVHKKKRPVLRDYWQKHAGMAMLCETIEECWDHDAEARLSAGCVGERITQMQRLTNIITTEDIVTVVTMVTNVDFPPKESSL

[4] = biological target: BMP-2-inducible protein kinase (Homo sapiens) (UniProt Q9NSY1); assay: Inhibition of recombinant human BIKepsilon at 10 uM using peptide substrate measured after 120 mins in presence of [gamma33P]ATP by scintillation counting method
[5] = biological target: Protein-tyrosine kinase 6 (Homo sapiens) (UniProt Q13882); assay: Inhibition of full-length recombinant human BRK at 10 uM using poly(Glu, Tyr) 4:1 as substrate measured after 40 mins in presence of [gamma33P]ATP by scintillation counting method
Protein-tyrosine kinase 6 (Homo sapiens), sequence (Q13882 whole entry, looked up): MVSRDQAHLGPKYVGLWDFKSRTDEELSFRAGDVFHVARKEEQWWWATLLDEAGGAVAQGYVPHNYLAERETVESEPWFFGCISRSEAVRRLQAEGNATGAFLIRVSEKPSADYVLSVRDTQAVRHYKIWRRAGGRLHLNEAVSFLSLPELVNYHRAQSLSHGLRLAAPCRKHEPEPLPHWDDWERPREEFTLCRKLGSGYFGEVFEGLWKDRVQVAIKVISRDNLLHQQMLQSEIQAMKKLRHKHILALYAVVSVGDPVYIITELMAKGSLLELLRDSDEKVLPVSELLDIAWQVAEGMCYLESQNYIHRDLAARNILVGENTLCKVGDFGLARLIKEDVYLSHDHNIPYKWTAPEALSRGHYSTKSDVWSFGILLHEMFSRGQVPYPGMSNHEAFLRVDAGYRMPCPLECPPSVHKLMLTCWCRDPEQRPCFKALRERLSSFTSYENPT
Procedure, shortened: (§1)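 Kinase panel of 422 kinases screened by Eurofins KinaseProfiler at a single test-compound concentration of 10 µM.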

[6] = test system: Serine/threonine-protein kinase B-raf (Homo sapiens), P15056 [V600E]; assay: Inhibition of recombinant human BRAF V599E mutant (416 to end residues) at 10 uM using myelin basic protein as substrate measured after 40 mins in presence of [gamma33P]ATP by scintillation counting method
Serine/threonine-protein kinase B-raf (Homo sapiens), P15056 [V600E], sequence (P15056 whole entry V600E): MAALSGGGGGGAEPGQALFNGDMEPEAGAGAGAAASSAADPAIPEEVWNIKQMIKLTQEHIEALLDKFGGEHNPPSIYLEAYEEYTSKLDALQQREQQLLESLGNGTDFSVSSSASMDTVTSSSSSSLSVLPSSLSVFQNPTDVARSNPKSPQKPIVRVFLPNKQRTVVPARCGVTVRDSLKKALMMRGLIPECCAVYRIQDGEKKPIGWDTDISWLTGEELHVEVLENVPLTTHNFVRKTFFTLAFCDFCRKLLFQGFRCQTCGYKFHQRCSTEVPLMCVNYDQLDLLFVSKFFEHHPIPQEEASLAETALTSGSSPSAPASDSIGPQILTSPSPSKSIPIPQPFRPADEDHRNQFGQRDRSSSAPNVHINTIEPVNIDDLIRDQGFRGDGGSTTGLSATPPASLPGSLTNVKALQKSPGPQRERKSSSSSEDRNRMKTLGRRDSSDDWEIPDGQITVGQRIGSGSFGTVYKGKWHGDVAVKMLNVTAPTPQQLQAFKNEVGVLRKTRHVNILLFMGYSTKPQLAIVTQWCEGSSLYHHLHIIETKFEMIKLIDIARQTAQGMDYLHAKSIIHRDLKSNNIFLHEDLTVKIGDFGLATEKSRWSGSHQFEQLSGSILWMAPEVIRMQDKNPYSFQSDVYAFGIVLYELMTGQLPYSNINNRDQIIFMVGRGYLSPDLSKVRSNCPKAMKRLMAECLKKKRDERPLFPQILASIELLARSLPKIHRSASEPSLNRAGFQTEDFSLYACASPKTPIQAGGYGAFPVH

[7] = biological target: Calcium/calmodulin-dependent protein kinase type II subunit alpha (Homo sapiens) (UniProt Q9UQM7); assay: Inhibition of recombinant full-length human CaMK2alpha at 10 uM using calmodulin as substrate measured after 40 mins in presence of [gamma33P]ATP by scintillation counting method
[8] = biological target: Cyclin-dependent kinase 5/CDK5 activator 1 (Homo sapiens) (UniProt Q00535+Q15078); assay: Inhibition of recombinant full-length human CDK5/p35 at 10 uM using histone H1 as substrate measured after 40 mins in presence of [gamma33P]ATP by scintillation counting method; type: protein-complex assay
Cyclin-dependent kinase 5/CDK5 activator 1 (Homo sapiens), sequence (Q00535 whole entry): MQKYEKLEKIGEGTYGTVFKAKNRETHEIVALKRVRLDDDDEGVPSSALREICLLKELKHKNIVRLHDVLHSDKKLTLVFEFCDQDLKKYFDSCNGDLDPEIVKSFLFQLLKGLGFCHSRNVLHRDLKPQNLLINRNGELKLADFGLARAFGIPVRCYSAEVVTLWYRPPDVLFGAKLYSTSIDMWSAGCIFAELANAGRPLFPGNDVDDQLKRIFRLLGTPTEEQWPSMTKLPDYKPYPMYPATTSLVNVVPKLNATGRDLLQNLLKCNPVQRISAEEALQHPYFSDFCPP
Cyclin-dependent kinase 5/CDK5 activator 1 (Homo sapiens), sequence (Q15078 99-307 partner limits assumed): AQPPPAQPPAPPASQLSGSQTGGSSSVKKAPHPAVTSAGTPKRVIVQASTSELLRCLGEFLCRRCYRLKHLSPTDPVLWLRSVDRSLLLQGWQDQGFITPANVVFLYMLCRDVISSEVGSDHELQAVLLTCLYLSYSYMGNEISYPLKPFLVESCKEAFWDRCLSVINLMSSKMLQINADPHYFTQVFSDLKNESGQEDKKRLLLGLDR

[9] = biological target: Cyclin-Y/Cyclin-dependent kinase 16 (Homo sapiens) (UniProt Q00536+Q8ND76); assay: Inhibition of recombinant full length human CDK16/cyclinY at 10 uM using PKSPKARKKL as substrate measured after 120 mins in presence of [gamma33P]ATP by scintillation counting method; type: protein-complex assay
[10] = biological target: Casein kinase I isoform epsilon (Homo sapiens) (UniProt P49674); assay: Inhibition of human CK1epsilon at 10 uM using KRRRALS(p)VASLPGL as substrate measured after 120 mins in presence of [gamma33P]ATP by scintillation counting method; procedure, shortened: as §1
[11] = biological target: Casein kinase I isoform delta (Homo sapiens) (UniProt P48730); assay: Inhibition of recombinant human CK1delta (1 to 294 residues) at 10 uM using KRRRALS(p)VASLPGL as substrate measured after 40 mins in presence of [gamma33P]ATP by scintillation counting method
Casein kinase I isoform delta (Homo sapiens), sequence (P48730 whole entry, looked up, the tested form may be a part, canonical isoform): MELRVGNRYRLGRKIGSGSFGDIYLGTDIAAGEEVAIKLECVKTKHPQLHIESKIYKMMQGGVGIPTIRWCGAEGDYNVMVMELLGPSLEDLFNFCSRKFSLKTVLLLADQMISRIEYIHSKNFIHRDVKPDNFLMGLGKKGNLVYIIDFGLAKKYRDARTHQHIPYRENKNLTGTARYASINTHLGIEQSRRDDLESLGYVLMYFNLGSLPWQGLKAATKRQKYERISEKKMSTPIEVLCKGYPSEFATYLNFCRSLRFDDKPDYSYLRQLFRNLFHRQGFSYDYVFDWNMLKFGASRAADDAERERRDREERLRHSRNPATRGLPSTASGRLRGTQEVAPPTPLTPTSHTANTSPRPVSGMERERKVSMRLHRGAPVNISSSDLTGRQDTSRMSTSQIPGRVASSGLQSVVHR

[12] = biological target: Casein kinase 2 (Homo sapiens) (UniProt P67870+P68400+P19784+Q8NEV1); assay: Inhibition of human CK2 at 10 uM; type: protein assay; procedure, shortened: as §1
[13] = biological target: Mitogen-activated protein kinase 1 (Homo sapiens) (UniProt P28482); assay: Inhibition of human MAPK2 at 10 uM; procedure, shortened: as §1
Mitogen-activated protein kinase 1 (Homo sapiens), sequence (P28482 whole entry): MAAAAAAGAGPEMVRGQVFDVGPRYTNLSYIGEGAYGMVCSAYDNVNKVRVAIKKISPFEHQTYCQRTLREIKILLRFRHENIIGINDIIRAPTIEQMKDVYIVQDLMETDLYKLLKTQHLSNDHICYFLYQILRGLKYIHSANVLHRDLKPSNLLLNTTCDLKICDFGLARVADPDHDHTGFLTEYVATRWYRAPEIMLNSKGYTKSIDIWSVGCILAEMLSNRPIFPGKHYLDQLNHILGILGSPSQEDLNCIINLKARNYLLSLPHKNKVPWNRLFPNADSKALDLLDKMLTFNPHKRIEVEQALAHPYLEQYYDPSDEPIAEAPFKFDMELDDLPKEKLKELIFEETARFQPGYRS

Homo sapiens [14] = species: Homo sapiens; assay: Inhibition of recombinant human MARK1 T20S mutant (2 to end residues) at 10 uM using KKKVSRSGLYRSPSMPENLNRPR as substrate measured after 40 mins in presence of [gamma33P]ATP by scintillation counting method
[15] = biological target: Ribosomal protein S6 kinase alpha-4 (Homo sapiens) (UniProt O75676); assay: Inhibition of recombinant human MSK2 (2 to end residues) at 10 uM using GRPRTSSFAEGKK as substrate measured after 40 mins in presence of [gamma33P]ATP by scintillation counting method
[16] = biological target: Serine/threonine-protein kinase Nek1 (Homo sapiens) (UniProt Q96PY6); assay: Inhibition of recombinant human NEK1 (1 to 505 residues) at 10 uM using RLGRDKYKTLRQIRQ as substrate measured after 40 mins in presence of [gamma33P]ATP by scintillation counting method
[17] = biological target: Serine/threonine-protein kinase PAK 6 (Homo sapiens) (UniProt Q9NQU5); assay: Inhibition of recombinant human PAK6 (382 to end residues) at 10 uM using RRRLSFAEPG as substrate measured after 40 mins in presence of [gamma33P]ATP by scintillation counting method
[18] = biological target: [Pyruvate dehydrogenase (acetyl-transferring)] kinase isozyme 2, mitochondrial (Homo sapiens) (UniProt Q15119); assay: Inhibition of human PDHK2 at 10 uM by radiometric method; procedure, shortened: as §1
[19] = test system: Phosphorylase b kinase gamma catalytic chain, liver/testis isoform (Homo sapiens), P15735 [F290L]; assay: Inhibition of recombinant human PhKgamma2 F290L mutant (1 to 301 residues) at 10 uM using KKLNRTLSFAEPG as substrate measured after 40 mins in presence of [gamma33P]ATP by scintillation counting method
[20] = biological target: Proto-oncogene tyrosine-protein kinase receptor Ret (Homo sapiens) (UniProt P07949); assay: Inhibition of human Ret (658 to end residues) using KKKSPGEYVNIEFG as substrate measured after 40 mins in presence of [gamma33P]ATP by scintillation counting method; procedure, shortened: as §1
[21] = biological target: Serine/threonine-protein kinase Sgk3 (Homo sapiens) (UniProt Q96BR1); assay: Inhibition of human SGK3 (119 to end residues) using GRPRTSSFAEGKK as substrate measured after 40 mins in presence of [gamma33P]ATP by scintillation counting method; procedure, shortened: as §1
[22] = test system: SNF-related serine/threonine-protein kinase (Homo sapiens), Q9NRH2 [UNDEFINED MUTATION]; assay: Inhibition of human SNRK E97G/P116A mutant (65 to 409 residues) using KKLRRTLSFAEPG as substrate measured after 40 mins in presence of [gamma33P]ATP by scintillation counting method; procedure, shortened: as §1
SNF-related serine/threonine-protein kinase (Homo sapiens), Q9NRH2 [UNDEFINED MUTATION], sequence (Q9NRH2 whole entry, looked up, stated change not applied, the tested form may be a part): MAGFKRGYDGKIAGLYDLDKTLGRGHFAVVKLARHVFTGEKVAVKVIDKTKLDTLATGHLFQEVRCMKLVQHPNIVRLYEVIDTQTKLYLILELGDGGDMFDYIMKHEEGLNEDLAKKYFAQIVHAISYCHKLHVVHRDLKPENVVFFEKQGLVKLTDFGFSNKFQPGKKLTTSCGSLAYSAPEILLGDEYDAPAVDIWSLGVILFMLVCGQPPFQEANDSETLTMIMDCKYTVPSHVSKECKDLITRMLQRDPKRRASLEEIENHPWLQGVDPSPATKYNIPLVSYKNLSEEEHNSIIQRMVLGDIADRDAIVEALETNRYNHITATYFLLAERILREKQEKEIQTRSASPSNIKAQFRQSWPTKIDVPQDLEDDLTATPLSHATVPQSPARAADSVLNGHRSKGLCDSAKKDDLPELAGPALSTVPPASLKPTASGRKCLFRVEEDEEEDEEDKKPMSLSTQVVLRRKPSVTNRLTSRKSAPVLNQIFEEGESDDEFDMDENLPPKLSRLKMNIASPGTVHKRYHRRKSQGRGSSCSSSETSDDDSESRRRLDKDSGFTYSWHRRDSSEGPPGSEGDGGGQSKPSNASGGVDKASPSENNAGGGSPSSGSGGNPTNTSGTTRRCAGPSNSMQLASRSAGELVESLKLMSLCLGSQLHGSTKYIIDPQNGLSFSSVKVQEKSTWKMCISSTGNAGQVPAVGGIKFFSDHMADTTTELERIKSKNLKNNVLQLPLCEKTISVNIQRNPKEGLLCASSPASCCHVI

Homo sapiens [23] = species: Homo sapiens; assay: Inhibition of human activated Tec F514V mutant (174 to end residues) using EFPIYDFLPAKKK as substrate measured after 40 mins in presence of [gamma33P]ATP by scintillation counting method

Structure (SMILES): CN1C[C@H](Nc2nc3cc[nH]c3c(=O)n2C)C[C@H](c2ccc3c(c2)OCCO3)C1
- ΔTm [1]: 5.3 °C
- Activity [2]: inactive
- inhibition [3]: inactive
- inhibition [4]: inactive
- inhibition [5]: inactive
- inhibition [6]: inactive
- inhibition [7]: inactive
- inhibition [8]: inactive
- inhibition [9]: inactive
- inhibition [10]: inactive
- inhibition [11]: inactive
- inhibition [12]: inactive
- inhibition [13]: inactive
- inhibition (Homo sapiens [14]): inactive
- inhibition [15]: inactive
- inhibition [16]: inactive
- inhibition [17]: inactive
- inhibition [18]: inactive
- inhibition [19]: inactive
- inhibition [20]: inactive
- inhibition [21]: inactive
- inhibition [22]: inactive
- inhibition (Homo sapiens [23]): inactive
